ATG4B inh: ATG4B protease inhibitors, primary screen, biochemical, fluorescence, uHTS. Cysteine protease ATG4B (Homo sapiens), Q9Y4P1. ATG4B cleavage of LC3-PLA2, NBD-HPC fluorescence, 1 h. inhibition, % at 8.33 µM. hit rate 0.51% among 340,000. AID 504462, 2011; in the data active = inhibition above about 40%
LANA-H2A inh: blockers of LANA interaction with H2A/H2B – biochemical, FP readout, HTS, primary screen; Protein LANA1 (Human herpesvirus 8 type P (isolate GK18)), Q9QR71; cell-free LANA-H2A/H2B peptide, fluorescence polarization; inhibition, % (no concentration beside the values); hit rate 0.6% among 320,000; AID 2629, 2010; in the data active = inhibition mostly above about 10%, no sharp cut-off; inactive = mostly below about 6.7%
AI-2 QS modul: Vibrio harveyi AI-2 quorum sensing modulators, primary screen, JMH597 strain, luminescence/OD600 ratio. AID 2094, 2009. Vibrio harveyi JMH597 AI-2 luminescence/OD600 ratio, 9 h; hits give low values; strain lacks LuxN and CqsS sensors; 0 = neutral-control median. hit rate 0.4% among 300,000. activity change, % at 7.5 µM; in the data active = activity change below about -75%, passing the limit was not always enough; inconclusive = no clear call, values can overlap the other calls;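 note: luminescence divided by OD600 gain over 9 h not by final OD600 alone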
HKDC1 inhibitor: HKDC1 hexokinase inhibitors, primary screen, biochemical, fluorescence, uHTS. recombinant HKDC1, G6PDH/diaphorase resazurin coupled fluorescence. AID 493160, 2011. hit rate 0.16% among 340,000. Q2TB90. inhibition, % at 20 µM;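 active = inhibition above about 35% when tested at 20 µM, limit read from the data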;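 note: plate controls were DMSO wells with enzyme for no effect and DMSO wells lacking enzyme for full effect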
Target sequence (Q2TB90 whole entry, looked up): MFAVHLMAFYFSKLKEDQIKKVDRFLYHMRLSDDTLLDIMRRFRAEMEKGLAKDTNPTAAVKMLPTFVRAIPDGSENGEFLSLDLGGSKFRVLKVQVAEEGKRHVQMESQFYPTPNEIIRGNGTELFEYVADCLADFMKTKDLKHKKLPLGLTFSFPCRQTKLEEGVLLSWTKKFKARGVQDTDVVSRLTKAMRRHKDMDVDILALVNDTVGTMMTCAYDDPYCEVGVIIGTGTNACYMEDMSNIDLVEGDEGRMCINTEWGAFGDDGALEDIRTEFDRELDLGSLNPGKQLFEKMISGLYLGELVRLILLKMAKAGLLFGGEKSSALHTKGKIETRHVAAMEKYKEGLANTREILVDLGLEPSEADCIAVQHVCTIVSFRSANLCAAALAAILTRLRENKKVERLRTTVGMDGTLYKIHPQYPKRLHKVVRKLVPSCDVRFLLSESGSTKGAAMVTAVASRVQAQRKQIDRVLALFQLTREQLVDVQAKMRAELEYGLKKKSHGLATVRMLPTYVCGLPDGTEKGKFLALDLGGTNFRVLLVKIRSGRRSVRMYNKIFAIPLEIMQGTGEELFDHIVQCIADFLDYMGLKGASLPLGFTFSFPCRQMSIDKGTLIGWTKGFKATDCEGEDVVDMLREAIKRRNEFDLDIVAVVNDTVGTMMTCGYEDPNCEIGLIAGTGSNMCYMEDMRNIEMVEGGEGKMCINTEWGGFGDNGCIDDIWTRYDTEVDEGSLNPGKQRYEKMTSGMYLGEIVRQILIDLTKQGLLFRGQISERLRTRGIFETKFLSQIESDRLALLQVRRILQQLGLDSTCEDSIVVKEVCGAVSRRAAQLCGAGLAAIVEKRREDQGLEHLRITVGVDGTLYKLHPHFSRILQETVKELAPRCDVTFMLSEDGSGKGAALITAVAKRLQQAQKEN
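Assay system: recombinant HKDC1 hexokinase; detection: coupled resazurin fluorescence, excitation 525 nm, emission 613 nm; benchmarks: DMSO-plus-enzyme-mix negative control, buffer-substituted positive control; compound dosing: single 20 µM dose; schedule: 90 min at room temperature in dark; also added: glucose plus 1 mM ATP as hexokinase substrates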
A1 inh: caspase 3/7 activation in MEF A1-2A-BIM cells, primary screen, A1 inhibitor project, cell-based, luminescence, HTS; Caspase-Glo 3/7 luminescence, 3 h; percent of clofoctol response, vehicle zero; caspase activation, % (concentration not given with the values); hit rate 0.066% among 330,000; AID 2462, 2010;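 active = over half of replicate activation scores above 10%, or exactly half above 10 with the replicate mean above 10; inconclusive = replicate mean below 10 yet half the replicates above 10; inactive = over half of replicates below 10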
HDAC3 inh: HDAC3 deacetylase inhibitors, primary screen, biochemical, fluorescence, cell-free homogeneous; hit rate 0.15% among 320,000; recombinant HDAC3, fluorogenic peptide/trypsin coupled; inhibition, % at 8.3 µM; AID 2718, 2010; Histone deacetylase 3 (Homo sapiens), O15379; in the data active = inhibition above about 26%, passing the limit was not always enough; inconclusive = no clear call, values can overlap the other calls
An asterisk follows results filed as active; ? = inconclusive; · = no result shown. In the library only some 1.8% were active in any assay of this set; here they are far more common.

SMILES	ATG4B inh	LANA-H2A inh	AI-2 QS modul	HKDC1 inhibitor	A1 inh	HDAC3 inh
O=C(COc1ccccc1)NCC(=O)N/N=C/c1cccs1	1	55*	16	-6	1	-1
CCCCCCN1C=CC=C/C1=C/C=C(C#N)C#N	-6	10*	21	1	0	17
Cc1ccccc1NS(=O)(=O)c1ccc(C(=O)NCC(c2ccccc2)N(C)C)cc1 (stereo not given)	6	6	3	9	1	6
O=c1ccc2cc3c([nH]c4ccc(Br)cc43)oc-2c1O	·	-1	-49	·	0	38*
COc1cc(NC(=O)[C@H]2CSCN2C(=O)[C@@H]2CCC(=O)N2)cc(OC)c1OC	6	14*	1	1	1	-2
CCOC(=O)CN1N=C(c2ccc(Cl)cc2)CCC1=O	0	6	18	-5	0	5
CN(C)C=NC(=O)/C(C#N)=C/c1ccccc1	-7	3	28	-5	0	2
CN1CCN(CCNC(=O)Nc2ccccc2C(F)(F)F)CC1	7	17*	7	-2	0	1
Cc1cccc(NC(=O)CN2C(=O)S/C(=C\c3ccc(-c4cccc(C(=O)O)c4C)o3)C2=O)c1	36	16	36	3	2	1
CCCCCCCCCCOC(=O)Cn1c(COc2ccc(Cl)cc2)[n+](C)c2ccccc21	-3	10	22	-7	1	52*
COc1ccc(-c2[nH]nc3c2C(c2ccccc2OC(=O)N2CCOCC2)C(C#N)=C(N)O3)cc1 (stereo not given)	-4	9	13	-6	0	3
O=C(O)CCNS(=O)(=O)c1ccc2c(c1)OCCCO2	6	13*	17	3	1	2
COc1cc(CNC2CCCCCCC2)ccc1OCC(N)=O	5	-1	13	-2	1	-1
CCOc1ccccc1OCCNC1CCCC1	-7	145*	13	-8	2	-3
CC(NC(=O)CN1C(=O)NC2(CCCCCC2)C1=O)c1ccccc1 (stereo not given)	-9	78*	·	-9	0	-6
CCCN1CCC(NC(=O)Nc2ccc([N+](=O)[O-])cc2)CC1	-10	1	41	0	0	8
Cc1ccc(C(=O)NC(=S)NNC(=O)c2ccc([N+](=O)[O-])cc2)cc1	0	3	-86*	-23	1	-1
CCOC(=O)/C(=C/C1=CC(=C/N(C)C)/C(=O)O1)C(C)=O	6	-26	17	-1	0	7
CSc1nc(-c2ccccc2)cn1-c1ccc(NC(C)=O)cc1	1	37*	36	-3	-2	7
CCCN1C=CC(=C/C=C(\C#N)C(=O)OCC)C=C1	·	-55	13	·	-2	30*
COc1cc([N+](=O)[O-])ccc1N1C(=O)CC(Sc2nccc(C)n2)C1=O (stereo not given)	4	15*	17	-8	0	6
O=C(CN(C(=O)c1ccccc1)C(=O)c1ccccc1)OCc1ccccc1	-2	·	·	-1	·	·
CC(C)C[C@H](NC(=O)c1nc[nH]c1C(=O)NCC(=O)OCc1ccccc1)C(=O)OCc1ccccc1	0	0	15	17	-1	28*
Cc1nn(Cc2ccc(Cl)cc2Cl)c(C)c1NC(=O)c1ccc(COc2cc(Cl)ccc2Cl)o1	1	1	22	-2	-1	-6
Fc1ccc(CNC(=S)NC2CCCCCC2)cc1	44*	1	-67	-1	1	9
COC(=O)c1ccc(COC(=O)c2cc3ccccc3oc2=O)cc1	1	2	-4	-4	0	-8
C=CCN(CC=C)C(=O)C1CCN(S(=O)(=O)c2ccc(-n3cnnn3)cc2)CC1	6	-2	9	-2	0	0
O=C(O)CCN1Cc2ccccc2C1=O	8	0	18	6	0	6

Source: PubChem BioAssay
